From article PMC9933479 (ACS Omega, 2023)
Like-named read-outs stand apart in the source and are kept apart here.

Assays:
Experiment in all cases: MTT assay, cytotoxicity/growth inhibition
[1] = tested on: HCT-116 (colon carcinoma); format: cell-based; conditions: Homo sapiens; for inhibition at 20 µM: HCT-116, 48 h, read-out: Cytotoxic Activity (% Growth Inhibition); for IC50: HCT-116
Method in brief: (§1)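 Cells were grown in RPMI (A549, HCT-116, PC-3) or DMEM (MCF-7) with 10% FBS at 37 °C and 5% CO2. Seeding per well was […] and PC-3 8 × 10^4 cells. […] MTT 250 μg/mL, 4 h; DMSO; A570; triplicate; mean ± SE.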

[2] = tested on: PC-3 (prostate carcinoma); format: cell-based; conditions: Homo sapiens; for inhibition at 20 µM: 48 h, read-out: Cytotoxic Activity (% Growth Inhibition)
Method in brief: as §1

[3] = tested on: MCF-7 (breast carcinoma); format: cell-based; conditions: Homo sapiens; for inhibition at 20 µM: MCF7, 48 h, read-out: Cytotoxic Activity (% Growth Inhibition); for IC50: MCF7
Method in brief: as §1

[4] = tested on: A549 (lung carcinoma); format: cell-based, human; conditions: for Cytotoxic Activity (% Growth Inhibition): A549, 20 μM concentration, MTT, 48 h, 20 µM; for inhibition at 20 µM / IC50: Homo sapiens; for inhibition at 20 µM: A549, 48 h; for IC50: A549
Method in brief: as §1

[5] = read-out: Cytotoxic Activity (% Growth Inhibition), A549, 20 μM concentration, MTT, 48 h

| SMILES | inhibition at 20 µM [1] | inhibition at 20 µM [2] | inhibition at 20 µM [3] | Cytotoxic Activity (% Growth Inhibition) [4] | inhibition at 20 µM [4, 5] | IC50 [1] | IC50 [2] | IC50 [3] | IC50 [4] | inhibition at 20 µM ([4]; read-out: Cytotoxic Activity (% Growth Inhibition)) |
| --- | --- | --- | --- | --- | --- | --- | --- | --- | --- | --- |
| Cc1cccc(C(=O)OCC2=CCC3[C@]4(C)COC(c5ccccc5)O[C@@H]4CC[C@@]3(C)[C@@H]2/C=C/C2=CCOC2=O)c1 (stereo partly drawn) [Compound 8i, ((4aR,6aR,7S,10bR)-6a,10b-Dimethyl-7-((E)-2-(2-oxo-2,5-dihydrofuran-3-yl)vinyl)-3-phenyl-4a,5,6,6a,7,10,10a,10b-octahydro-1H-naphtho[2,1-d][1,3]dioxin-8-yl)methyl 3-Methylbenzoate] | 4.35 ± 0.54% | 0% | 4.37 ± 0.01% | 67.66 ± 0.23% | 68% |  |  |  |  |  |
| C[C@@]12COC(c3ccccc3)O[C@@H]1CC[C@]1(C)C2CC=C(COC(=O)Cc2ccc(Cl)cc2)[C@H]1/C=C/C1=CCOC1=O (stereo partly drawn) [Compound 8q, ((4aR,6aR,7S,10bR)-6a,10b-Dimethyl-7-((E)-2-(2-oxo-2,5-dihydrofuran-3-yl)vinyl)-3-phenyl-4a,5,6,6a,7,10,10a,10b-octahydro-1H-naphtho[2,1-d][1,3]dioxin-8-yl)methyl 2-(4-Chlorophenyl)acetate] | 36.1 ± 0.96% | 39 ± 0.82% | 46 ± 0.72% |  | 11 ± 1% |  |  |  |  |  |
| CCCCCCCCCCCC(=O)OCC1=CCC2[C@]3(C)COC(c4ccccc4)O[C@@H]3CC[C@@]2(C)[C@@H]1/C=C/C1=CCOC1=O (stereo partly drawn) [Compound 8y, ((4aR,6aR,7S,10bR)-6a,10b-Dimethyl-7-((E)-2-(2-oxo-2,5-dihydrofuran-3-yl)vinyl)-3-phenyl-4a,5,6,6a,7,10,10a,10b-octahydro-1H-naphtho[2,1-d][1,3]dioxin-8-yl)methyl Dodecanoate] | 40.1 ± 0.8% | 32 ± 0.66% | 51 ± 0.35% |  | 71 ± 0.77% | > 20 µM | > 20 µM | 20 µM | 11 µM |  |
| C=C1CC[C@@H]2[C@](C)(CO)[C@H](O)CC[C@@]2(C)[C@@H]1C/C=C1/C(=O)OC[C@H]1O [Compound 1, Andrographolide, reference compound] | 4.86 ± 0.25% | 0% | 42.93 ± 0.05% | 21.64 ± 0.22% | 21% | > 20 µM | > 20 µM | > 20 µM | > 20 µM |  |
| C[C@]1(CO)C2CC=C(COC(=O)c3cccc(Br)c3)[C@@H](/C=C/C3=CCOC3=O)[C@]2(C)CC[C@H]1O (stereo partly drawn) [Compound 9e, ((1S,5R,6R,8aR)-6-Hydroxy-5-(hydroxymethyl)-5,8a-dimethyl-1-((E)-2-(2-oxo-2,5-dihydrofuran-3-yl)vinyl)-1,4,4a,5,6,7,8,8a-octahydronaphthalen-2-yl)methyl 3-Bromobenzoate] | 14.1 ± 0.24% | 0% | 1.93 ± 0.1% |  | 50.55 ± 0.17% |  |  |  |  |  |
| CCCCCCCC(=O)OCC1=CCC2[C@](C)(CO)[C@H](O)CC[C@@]2(C)[C@@H]1/C=C/C1=CCOC1=O (stereo partly drawn) [Compound 9w, ((1S,5R,6R,8aR)-6-Hydroxy-5-(hydroxymethyl)-5,8a-dimethyl-1-((E)-2-(2-oxo-2,5-dihydrofuran-3-yl)vinyl)-1,4,4a,5,6,7,8,8a-octahydronaphthalen-2-yl)methyl Octanoate] | 23.9 ± 0.58% | 67 ± 0.75% | 25 ± 0.36% |  | 16.8 ± 0.93% |  |  |  |  |  |
| COc1cc(CC(=O)OCC2=CCC3[C@](C)(CO)[C@H](O)CC[C@@]3(C)[C@@H]2/C=C/C2=CCOC2=O)cc(OC)c1OC (stereo partly drawn) [Compound 9u, ((1S,5R,6R,8aR)-6-Hydroxy-5-(hydroxymethyl)-5,8a-dimethyl-1-((E)-2-(2-oxo-2,5-dihydrofuran-3-yl)vinyl)-1,4,4a,5,6,7,8,8a-octahydronaphthalen-2-yl)methyl 2-(3,4,5-Trimethoxyphenyl)acetate] | 35.9 ± 0.87% | 48.7 ± 0.96% | 69 ± 0.58% |  | 32.6 ± 0.38% |  |  |  |  |  |
| COc1ccc(C(=O)OCC2=CCC3[C@](C)(CO)[C@H](O)CC[C@@]3(C)[C@@H]2/C=C/C2=CCOC2=O)cc1Cl (stereo partly drawn) [Compound 9l, ((1S,5R,6R,8aR)-6-Hydroxy-5-(hydroxymethyl)-5,8a-dimethyl-1-((E)-2-(2-oxo-2,5-dihydrofuran-3-yl)vinyl)-1,4,4a,5,6,7,8,8a-octahydronaphthalen-2-yl)methyl 3-Chloro-4-methoxybenzoate] | 27.5 ± 0.94% | 71.4 ± 0.56% | 47 ± 0.24% |  | 3.3 ± 0.63% | > 20 µM | 5.7 µM | 17.8 µM | > 20 µM |  |
| C[C@@]12COC(c3ccccc3)O[C@@H]1CC[C@]1(C)C2CC=C(COC(=O)c2cccc(F)c2)[C@H]1/C=C/C1=CCOC1=O (stereo partly drawn) [Compound 8c, ((4aR,6aR,7S,10bR)-6a,10b-Dimethyl-7-((E)-2-(2-oxo-2,5-dihydrofuran-3-yl)vinyl)-3-phenyl-4a,5,6,6a,7,10,10a,10b-octahydro-1H-naphtho[2,1-d][1,3]dioxin-8-yl)methyl 3-Fluorobenzoate] | 19.3 ± 0.37% | 0% | 2.06 ± 0.04% |  | 41.7 ± 0.45% |  |  |  |  |  |
| C[C@@]12COC(c3ccccc3)O[C@@H]1CC[C@]1(C)C2CC=C(COC(=O)c2cccc(Cl)c2)[C@H]1/C=C/C1=CCOC1=O (stereo partly drawn) [Compound 8d, ((4aR,6aR,7S,10bR)-6a,10b-Dimethyl-7-((E)-2-(2-oxo-2,5-dihydrofuran-3-yl)vinyl)-3-phenyl-4a,5,6,6a,7,10,10a,10b-octahydro-1H-naphtho[2,1-d][1,3]dioxin-8-yl)methyl 3-Chlorobenzoate] | 0% | 0% | 2.4 ± 0.084% |  | 30.11 ± 0.11% |  |  |  |  |  |
| CCCCCCCC(=O)OCC1=CCC2[C@]3(C)COC(c4ccccc4)O[C@@H]3CC[C@@]2(C)[C@@H]1/C=C/C1=CCOC1=O (stereo partly drawn) [Compound 8w, ((4aR,6aR,7S,10bR)-6a,10b-Dimethyl-7-((E)-2-(2-oxo-2,5-dihydrofuran-3-yl)vinyl)-3-phenyl-4a,5,6,6a,7,10,10a,10b-octahydro-1H-naphtho[2,1-d][1,3]dioxin-8-yl)methyl Octanoate] | 40.5 ± 0.91% | 49 ± 0.85% | 51 ± 0.96% |  | 70.7 ± 0.73% | > 20 µM | > 20 µM | 20 µM | 8.4 µM |  |
| COc1cccc(C(=O)OCC2=CCC3[C@]4(C)COC(c5ccccc5)O[C@@H]4CC[C@@]3(C)[C@@H]2/C=C/C2=CCOC2=O)c1 (stereo partly drawn) [Compound 8b, ((4aR,6aR,7S,10bR)-6a,10b-Dimethyl-7-((E)-2-(2-oxo-2,5-dihydrofuran-3-yl)vinyl)-3-phenyl-4a,5,6,6a,7,10,10a,10b-octahydro-1H-naphtho[2,1-d][1,3]dioxin-8-yl)methyl 3-Methoxybenzoate] | 11.72 ± 0.11% | 0% | 6.04 ± 0.12% | 48.88 ± 0.17% | < 52% |  |  |  |  |  |
| Cc1cccc(C(=O)OCC2=CCC3[C@](C)(CO)[C@H](O)CC[C@@]3(C)[C@@H]2/C=C/C2=CCOC2=O)c1 (stereo partly drawn) [Compound 9i, ((1S,5R,6R,8aR)-6-Hydroxy-5-(hydroxymethyl)-5,8a-dimethyl-1-((E)-2-(2-oxo-2,5-dihydrofuran-3-yl)vinyl)-1,4,4a,5,6,7,8,8a-octahydronaphthalen-2-yl)methyl 3-Methylbenzoate] | 0% | 0% | 2.09 ± 0.07% |  | 21.4 ± 0.42% |  |  |  |  |  |
| Cc1ccc(CC(=O)OCC2=CCC3[C@]4(C)COC(c5ccccc5)O[C@@H]4CC[C@@]3(C)[C@@H]2/C=C/C2=CCOC2=O)cc1 (stereo partly drawn) [Compound 8t, ((4aR,6aR,7S,10bR)-6a,10b-Dimethyl-7-((E)-2-(2-oxo-2,5-dihydrofuran-3-yl)vinyl)-3-phenyl-4a,5,6,6a,7,10,10a,10b-octahydro-1H-naphtho[2,1-d][1,3]dioxin-8-yl)methyl 2-(p-Tolyl)acetate] | 45.9 ± 0.86% | 69.5 ± 0.74% | 27 ± 0.29% |  | 48.9 ± 0.73% |  |  |  |  |  |
| C[C@@]12COC(c3ccccc3)O[C@@H]1CC[C@]1(C)C2CC=C(COC(=O)c2ccccc2C(F)(F)F)[C@H]1/C=C/C1=CCOC1=O (stereo partly drawn) [Compound 8n, ((4aR,6aR,7S,10bR)-6a,10b-Dimethyl-7-((E)-2-(2-oxo-2,5-dihydrofuran-3-yl)vinyl)-3-phenyl-4a,5,6,6a,7,10,10a,10b-octahydro-1H-naphtho[2,1-d][1,3]dioxin-8-yl)methyl 2-(Trifluoromethyl)benzoate] | 31.3 ± 0.89% | 55 ± 0.56% | 55 ± 0.69% |  | 18 ± 1.4% |  |  |  |  |  |
| C[C@@]12COC(c3ccccc3)O[C@@H]1CC[C@]1(C)C2CC=C(COC(=O)Cc2ccccc2)[C@H]1/C=C/C1=CCOC1=O (stereo partly drawn) [Compound 8o, ((4aR,6aR,7S,10bR)-6a,10b-Dimethyl-7-((E)-2-(2-oxo-2,5-dihydrofuran-3-yl)vinyl)-3-phenyl-4a,5,6,6a,7,10,10a,10b-octahydro-1H-naphtho[2,1-d][1,3]dioxin-8-yl)methyl 2-Phenylacetate] | 24.97 ± 0.16% | 0% | 32.09 ± 0.08% |  |  |  |  |  |  | 20.13 ± 0.02% |
